Assay results reported in ChEMBL document CHEMBL1765068, “Role of the side chain stereochemistry in the α-glucosidase inhibitory activity of kotalanol, a potent natural α-glucosidase inhibitor” (Bioorg Med Chem, 2011).

What was measured:
[1] = molecular target: T1, Sucrase-isomaltase, intestinal (Rattus norvegicus, UniProt P23739); assay: Inhibition of rat small intestinal sucrase after 30 mins
In short: (§1)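 Enzyme source was rat small-intestinal brush-border membrane vesicles suspended in 0.1 M maleate buffer, pH 6.0. Substrate solutions were maltose 74 mM (maltase), sucrose 74 mM (sucrase) and isomaltose 7.4 mM (isomaltase). Glucose was measured by glucose oxidase. IC50 was read graphically from % inhibition versus log concentration.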

[2] = molecular target: T1, Sucrase-isomaltase, intestinal; assay: Inhibition of rat small intestinal isomaltase after 30 mins; in short: as §1
[3] = molecular target: Sucrase-isomaltase, intestinal (Rattus norvegicus) (UniProt P23739); conditions: 100 ug/ml
Chain of Sucrase-isomaltase, intestinal (Rattus norvegicus) (P23739 1-1013 limits assumed): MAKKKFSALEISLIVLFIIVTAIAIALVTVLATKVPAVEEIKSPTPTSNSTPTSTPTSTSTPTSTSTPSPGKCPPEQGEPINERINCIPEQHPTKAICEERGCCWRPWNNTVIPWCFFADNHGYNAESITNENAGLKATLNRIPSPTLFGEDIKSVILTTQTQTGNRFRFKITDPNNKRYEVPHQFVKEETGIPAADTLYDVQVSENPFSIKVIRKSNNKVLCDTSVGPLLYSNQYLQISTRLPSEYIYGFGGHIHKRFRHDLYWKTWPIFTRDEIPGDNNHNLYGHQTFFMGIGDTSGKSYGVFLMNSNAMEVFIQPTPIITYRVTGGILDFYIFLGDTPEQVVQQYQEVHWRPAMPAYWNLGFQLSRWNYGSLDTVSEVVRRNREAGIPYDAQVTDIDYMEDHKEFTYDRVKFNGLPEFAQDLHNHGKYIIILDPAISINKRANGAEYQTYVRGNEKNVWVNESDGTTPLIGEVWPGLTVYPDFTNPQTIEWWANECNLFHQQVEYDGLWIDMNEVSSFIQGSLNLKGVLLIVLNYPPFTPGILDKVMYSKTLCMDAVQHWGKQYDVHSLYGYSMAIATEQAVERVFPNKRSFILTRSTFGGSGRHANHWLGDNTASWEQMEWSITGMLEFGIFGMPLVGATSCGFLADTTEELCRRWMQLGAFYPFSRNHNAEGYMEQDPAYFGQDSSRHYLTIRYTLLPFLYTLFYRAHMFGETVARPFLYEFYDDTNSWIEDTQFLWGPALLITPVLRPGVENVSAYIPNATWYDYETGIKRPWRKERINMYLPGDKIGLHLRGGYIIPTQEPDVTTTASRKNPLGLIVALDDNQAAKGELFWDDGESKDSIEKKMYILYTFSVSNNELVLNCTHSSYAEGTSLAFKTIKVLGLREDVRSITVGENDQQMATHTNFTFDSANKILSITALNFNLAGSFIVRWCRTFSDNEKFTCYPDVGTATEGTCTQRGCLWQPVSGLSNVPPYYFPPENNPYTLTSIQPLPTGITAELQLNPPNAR
Chain of Sucrase-isomaltase, intestinal (Rattus norvegicus) (P23739 1014-1841 limits assumed): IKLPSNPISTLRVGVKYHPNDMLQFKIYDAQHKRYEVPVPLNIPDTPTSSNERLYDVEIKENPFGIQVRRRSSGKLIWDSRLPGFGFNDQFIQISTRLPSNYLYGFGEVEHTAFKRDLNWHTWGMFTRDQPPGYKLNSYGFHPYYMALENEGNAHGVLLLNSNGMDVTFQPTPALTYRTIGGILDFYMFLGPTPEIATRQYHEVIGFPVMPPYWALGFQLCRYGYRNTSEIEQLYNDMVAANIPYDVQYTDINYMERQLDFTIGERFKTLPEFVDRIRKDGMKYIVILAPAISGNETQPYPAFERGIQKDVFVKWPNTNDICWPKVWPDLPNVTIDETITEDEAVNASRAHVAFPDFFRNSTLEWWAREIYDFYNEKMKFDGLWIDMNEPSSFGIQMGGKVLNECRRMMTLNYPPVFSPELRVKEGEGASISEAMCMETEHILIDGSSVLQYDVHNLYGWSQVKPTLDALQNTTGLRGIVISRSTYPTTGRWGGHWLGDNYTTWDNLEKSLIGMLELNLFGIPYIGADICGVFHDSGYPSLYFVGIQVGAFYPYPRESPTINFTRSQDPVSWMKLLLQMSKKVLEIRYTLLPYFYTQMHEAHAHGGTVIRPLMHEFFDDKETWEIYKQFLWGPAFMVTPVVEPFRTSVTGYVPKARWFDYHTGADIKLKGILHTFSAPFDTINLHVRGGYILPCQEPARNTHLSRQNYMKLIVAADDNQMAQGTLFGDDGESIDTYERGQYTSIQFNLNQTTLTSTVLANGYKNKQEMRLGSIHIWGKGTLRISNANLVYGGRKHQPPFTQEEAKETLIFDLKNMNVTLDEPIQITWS

[4] = molecular target: Lysosomal alpha-glucosidase (Rattus norvegicus) (UniProt Q6P7A9); conditions: 100 ug/ml
Chain of Lysosomal alpha-glucosidase (Rattus norvegicus) (Q6P7A9 whole entry): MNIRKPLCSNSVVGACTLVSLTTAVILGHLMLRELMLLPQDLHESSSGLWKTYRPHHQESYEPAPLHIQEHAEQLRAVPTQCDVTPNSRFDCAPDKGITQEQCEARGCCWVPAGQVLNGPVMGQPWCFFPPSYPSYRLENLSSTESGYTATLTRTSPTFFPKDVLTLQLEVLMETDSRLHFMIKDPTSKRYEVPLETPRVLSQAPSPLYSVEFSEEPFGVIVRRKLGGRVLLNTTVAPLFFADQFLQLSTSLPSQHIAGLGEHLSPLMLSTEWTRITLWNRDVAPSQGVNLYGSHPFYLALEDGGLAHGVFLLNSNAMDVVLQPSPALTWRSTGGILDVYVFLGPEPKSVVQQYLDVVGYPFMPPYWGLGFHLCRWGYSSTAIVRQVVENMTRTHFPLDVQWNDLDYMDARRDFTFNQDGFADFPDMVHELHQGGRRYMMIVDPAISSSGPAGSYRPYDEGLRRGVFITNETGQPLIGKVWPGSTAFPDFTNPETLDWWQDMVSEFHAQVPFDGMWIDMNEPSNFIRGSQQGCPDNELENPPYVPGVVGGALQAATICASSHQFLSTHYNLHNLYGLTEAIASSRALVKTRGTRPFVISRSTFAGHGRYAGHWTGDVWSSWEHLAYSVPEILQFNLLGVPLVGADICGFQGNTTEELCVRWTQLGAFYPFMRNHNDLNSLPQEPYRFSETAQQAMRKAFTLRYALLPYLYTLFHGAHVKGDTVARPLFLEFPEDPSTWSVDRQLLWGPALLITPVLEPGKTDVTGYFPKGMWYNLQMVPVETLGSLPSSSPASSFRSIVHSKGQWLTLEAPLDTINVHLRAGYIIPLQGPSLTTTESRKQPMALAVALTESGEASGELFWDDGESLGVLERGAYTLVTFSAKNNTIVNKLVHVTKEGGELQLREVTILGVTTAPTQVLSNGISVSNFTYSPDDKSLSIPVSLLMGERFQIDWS

[5] = Inhibition of rat small intestinal maltase after 30 mins

T1 sequence (P23739 1-1013 limits assumed): as the sequence (P23739 1-1013 limits assumed) above
T1 sequence (P23739 1014-1841 limits assumed): as the sequence (P23739 1014-1841 limits assumed) above

Compound	IC50 [1]	IC50 [2]	inhibition [3]	inhibition [4]	IC50 [5]
O=S(=O)([O-])O[C@H]([C@@H](O)[C@@H](O)[C@H](O)CO)[C@H](O)C[S+]1C[C@@H](O)[C@H](O)[C@H]1CO (stereo not given in full)	> 236 µM	16 µM	8%	25%	–
O=S(=O)([O-])O[C@@H]([C@H](O)[C@H](O)[C@@H](O)CO)[C@H](O)C[S+]1C[C@@H](O)[C@H](O)[C@H]1CO (stereo not given in full) [KOTALANOL]	–	–	–	–	7.2 µM
O=S(=O)([O-])O[C@@H]([C@H](O)[C@@H](O)CO)[C@H](O)C[S@+]1C[C@@H](O)[C@H](O)[C@H]1CO [PONKORANOL]	> 100 µM	–	–	–	–
O=S(=O)([O-])O[C@H]([C@@H](O)[C@H](O)[C@@H](O)CO)[C@H](O)C[S+]1C[C@@H](O)[C@H](O)[C@H]1CO (stereo not given in full)	> 236 µM	8.5 µM	28%	32%	–
O=S(=O)([O-])OC[C@H](O)C[S@+]1C[C@@H](O)[C@H](O)[C@H]1CO [SALAPRINOL]	0.29 µM	2.6 µM	–	–	–
O=S(=O)([O-])O[C@@H](CO)[C@H](O)C[S@+]1C[C@@H](O)[C@H](O)[C@H]1CO [SALACINOL]	–	–	–	–	5.2 µM
O=S(=O)([O-])O[C@H]([C@@H](O)[C@@H](O)[C@@H](O)CO)[C@H](O)C[S+]1C[C@@H](O)[C@H](O)[C@H]1CO (stereo not given in full)	23 µM	25 µM	–	–	–
O=S(=O)([O-])O[C@H]([C@@H](O)[C@H](O)[C@H](O)CO)[C@H](O)C[S+]1C[C@@H](O)[C@H](O)[C@H]1CO (stereo not given in full)	> 236 µM	9 µM	34%	45%	–
OCC(CO)N[C@H]1C[C@](O)(CO)[C@@H](O)[C@H](O)[C@H]1O [VOGLIBOSE]	1.2 µM	–	–	–	–
